Screening results: PubChem, several laboratories
HDAC3 inhib: HDAC3 deacetylase inhibitors, primary screen, biochemical, fluorescence, cell-free homogeneous | Histone deacetylase 3 (Homo sapiens), O15379 | AID 2718, 2010 | actives 0.15% (n = 320,000) | recombinant HDAC3, fluorogenic peptide/trypsin coupled | inhibition, % at 8.3 µM; in the data active means inhibition above about 26%, passing the limit was not always enough; inconclusive means no clear call, values can overlap the other calls
Target sequence (O15379 whole entry, looked up): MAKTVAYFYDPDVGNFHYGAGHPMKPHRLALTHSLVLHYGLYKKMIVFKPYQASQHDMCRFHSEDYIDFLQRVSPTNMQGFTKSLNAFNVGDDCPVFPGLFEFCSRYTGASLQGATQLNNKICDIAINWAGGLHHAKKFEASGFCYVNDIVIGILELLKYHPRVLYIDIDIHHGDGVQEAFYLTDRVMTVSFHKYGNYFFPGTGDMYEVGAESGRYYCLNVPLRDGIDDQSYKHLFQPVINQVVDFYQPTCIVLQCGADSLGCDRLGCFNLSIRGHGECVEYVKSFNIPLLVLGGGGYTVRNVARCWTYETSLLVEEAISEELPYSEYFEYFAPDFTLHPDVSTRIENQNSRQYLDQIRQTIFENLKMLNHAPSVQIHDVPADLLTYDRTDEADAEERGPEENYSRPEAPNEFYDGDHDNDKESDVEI
AHR act: AHR activators, primary screen, cell-based, luminescence, luciferase reporter, human; AHR-responsive luciferase reporter cells; actives 2.5% (n = 320,000); Aryl hydrocarbon receptor (Homo sapiens), P35869; activation, % at 5 µM; in the data active means activation above about 47%
SENP1 FRET inh: human SENP1 catalytic domain inhibitors, primary screen, biochemical, FRET, uHTS; Sentrin-specific protease 1 (Homo sapiens), Q9P0U3; recombinant SENP1 catalytic domain, CyPet-SUMO1-YPet FRET cleavage; inhibition, % at 10 µM; actives 0.21% (n = 360,000);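 active means inhibition at least 30% at 10 µM, raw YFP signal under a set limit, fluorescence ratio 0.5 to 1.5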
Target sequence (Q9P0U3 419-644 limits assumed): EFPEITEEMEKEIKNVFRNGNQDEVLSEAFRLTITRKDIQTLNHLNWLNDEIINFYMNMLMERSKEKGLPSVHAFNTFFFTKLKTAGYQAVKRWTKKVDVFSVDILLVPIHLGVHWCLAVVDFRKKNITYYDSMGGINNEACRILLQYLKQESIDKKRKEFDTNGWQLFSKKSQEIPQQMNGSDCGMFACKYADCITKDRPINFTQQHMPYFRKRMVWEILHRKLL
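Test system: human SENP1 catalytic domain; medium: Tris pH 8 buffer plus EDTA, NaCl, BME, BSA, NP40, catalase; incubation: 50 min reaction at room temperature; technique: FRET, CFP and YFP emission; controls: no-enzyme low control and enzyme-plus-DMSO high control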
CTSL1 counter: Fasciola hepatica cathepsin L1 inhibitors, primary screen, counter-screen for PFM18AAP inhibitor project, biochemical, QFRET, fluorogenic peptide substrate; inhibition, % at 5.96 µM; actives 0.49% (n = 300,000); recombinant F. hepatica cathepsin L1, Z-Leu-Arg-MCA fluorescence; AID 1906, 2009;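 active means inhibition above the mean of all tested compounds plus 3 SD, set per screening campaign, cut at about 17% in these data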
GAA850 FXN act: FXN promoter activators, primary screen, cell-based, luciferase luminescence, HEK293 lucGAA850; HEK293 lucGAA850 FXN promoter luciferase reporter, 24 h; percent of 10 µM SAHA response; activation, % at 6 µM; actives 0.56% (n = 360,000);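 active means activation above the average of all compounds screened plus 3 SD, cutoff fixed separately per campaign, cut at about 7.5% in these data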
M18AAP inhibitor: PfM18AAP inhibitors, malaria aminopeptidase, primary screen, biochemical, QFRET, recombinant enzyme; M18 aspartyl aminopeptidase (Plasmodium falciparum 3D7); H-Glu-NHMec fluorogenic cleavage; inhibition, % at 7.35 µM; actives 1.2% (n = 290,000);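 active means inhibition above the campaign mean inhibition over all tested compounds plus 3 SD, cut at about 28% in these data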
GAA30 counter: GAA30 FXN promoter activators, confirmation, counter-screen for GAA850 frataxin promoter activator project, cell-based, luminescence, HEK293, lucGAA30, triplicate; HEK293 lucGAA30 FXN promoter luciferase, 24 h; DMSO = 0%, 5 µM ipriflavone = 100%; shares compounds with GAA850 FXN act; activation, % at 6 µM; actives 66% (n = 1,900); AID 588350, 2011;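 active means mean activation above the mean of solvent-only control wells plus 3 SD, cut at about 22% in these data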;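 further: counterscreen of GAA850 promoter hits where activity marks nonselective or luminescence artifacts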
FXN GAA850 conf: FXN GAA850 promoter activators in reporter cells, confirmation, cell-based, luminescence, HEK293 lucGAA850, triplicate; activation, % at 6 µM; HEK293 lucGAA850 FXN promoter luciferase reporter, 24 h; 100% = activation by SAHA; AID 588351, 2011; shares compounds with GAA850 FXN act; actives 86% (n = 1,900);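 active means mean activation above a set limit taken from the primary screen, cut at about 8% in these data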
Large screens that a line does not name were inactive (follow-up assays come after a bar, where shown). Hits are enriched below; roughly 4.2% of the tested compounds scored in any of these assays.

CC[C@@]12C(=O)N(c3cccc(Br)c3)C(=O)N1[C@H](c1ccc(F)cc1)[C@@H]1C(=O)N(C3CCCCC3)C(=O)[C@@H]12	GAA850 FXN act 8.4 (no result: M18AAP inhibitor) | GAA30 counter inactive | FXN GAA850 conf 12
Cc1nc2cnccc2n1C	none
CCCCC(=O)c1ccc(OC(=O)c2ccc([N+](=O)[O-])cc2)cc1	none (no result: HDAC3 inhib, AHR act, CTSL1 counter, M18AAP inhibitor)
CC(=O)N(C)C1=C(O)c2ccccc2C(=O)C1=O	none
O=C(Nc1ccc(Cl)cc1)Nc1cccnc1	GAA850 FXN act 8.4 | GAA30 counter 63 | FXN GAA850 conf 21
COc1ccccc1CC1(C)C(=O)Nc2ccc(S(=O)(=O)NC3CCCCC3)cc21 (centres undefined)	GAA850 FXN act 9.1 (no result: HDAC3 inhib, AHR act, CTSL1 counter, M18AAP inhibitor) | GAA30 counter inactive | FXN GAA850 conf inactive
COc1ccc(C2=C(N)c3ccccc3C2=O)cc1	GAA850 FXN act 7.7 | GAA30 counter 102.1 | FXN GAA850 conf 33.5
CC(C)CC1Nc2ncnc(N3CCN(c4ccccc4)CC3)c2N(Cc2ccc(Cl)cc2)C1=O (centres undefined)	none (no result: M18AAP inhibitor)
CC(C)CCn1c(SCC(N)=O)nc2c1c(=O)n(C)c(=O)n2C	GAA850 FXN act 10.9 | GAA30 counter inactive | FXN GAA850 conf 9.7
CC(=O)Nc1cccc(-c2ccnc3c2CC(C)(C(=O)Nc2cccc(C(C)=O)c2)O3)c1 (centres undefined)	none (no result: HDAC3 inhib, AHR act, CTSL1 counter, M18AAP inhibitor)
Cc1ccc(-c2[nH]ncc2C(=O)c2cccc(F)c2)c(O)c1	none
Cc1ccc(S(=O)(=O)N2CCC(=O)N(CCOC(=O)Nc3cccc(Cl)c3)CC2)cc1	GAA850 FXN act 9.4 | GAA30 counter 41.9 | FXN GAA850 conf 18.6
CC1=CC(=C2C(=O)c3ccccc3C2=O)C=C(C)N1C	GAA850 FXN act 8.2 | GAA30 counter 111 | FXN GAA850 conf 34
COc1cccc(/C=N\NS(=O)(=O)c2ccccc2)c1OC	none (no result: HDAC3 inhib)
CC1(Cc2cccc(C#N)c2)C(=O)Nc2c(Cl)cccc21 (centres undefined)	none (no result: HDAC3 inhib, AHR act, CTSL1 counter, M18AAP inhibitor)
N/C(=N\OC(=O)COc1ccc(Br)cc1)c1ccncc1	none
C=CCN(C(=O)c1oc2c(Cl)cc(C)cc2c1C)C1CCS(=O)(=O)C1 (centres undefined)	GAA850 FXN act 8.1 | GAA30 counter 102 | FXN GAA850 conf 40
CC(=O)N(/N=C1\Sc2ccccc2C1=O)c1ccc(C)cc1C	none
Cc1c(NC(=O)C2CC(c3ccc(F)cc3)=NO2)c(=O)n(-c2ccccc2)n1C (centres undefined)	none
Cc1ccc(C2CC(c3ccco3)n3ncnc3N2)cc1 (centres undefined)	GAA850 FXN act 11 | GAA30 counter inactive | FXN GAA850 conf inactive
CCOC1OC2C(CO)OC(n3cnc4c(N)ncnc43)C2O1 (centres undefined)	GAA850 FXN act 10.7 | GAA30 counter 28.4 | FXN GAA850 conf 9.2
CCOC(=O)C1(C)CCCN(C(=O)c2ccccc2OC(F)(F)F)C1 (centres undefined)	none (no result: HDAC3 inhib, AHR act, CTSL1 counter, M18AAP inhibitor)
CCOc1cccc(C(=O)Nc2ccncc2)c1	none (no result: HDAC3 inhib)
Oc1c(C=Nc2ccccc2)sc2ccccc12	GAA850 FXN act 10 | GAA30 counter 112 | FXN GAA850 conf 38
COc1cc(/C=N/Nc2ccnc(=O)[nH]2)ccc1O	GAA850 FXN act 7.7 (no result: AHR act, CTSL1 counter) | GAA30 counter 31 | FXN GAA850 conf inactive
CCN1CCN(c2cc3c(nn2)Oc2ccccc2N3C)CC1	GAA850 FXN act 8.4 | GAA30 counter 140 | FXN GAA850 conf 42
Clc1ccc(C=Cc2ccccn2)c(Cl)c1	GAA850 FXN act 7.7 (no result: HDAC3 inhib, AHR act, CTSL1 counter, M18AAP inhibitor) | GAA30 counter 120 | FXN GAA850 conf 37
O=C(CCC(=O)Nc1nnc(C2CCCCC2)s1)Nc1ccccc1	none
CC(C)CN(C(=O)C(c1ccccc1)c1ccccc1)c1c(N)n(CC(C)C)c(=O)[nH]c1=O	GAA850 FXN act 7.9 | GAA30 counter inactive | FXN GAA850 conf inactive
CCc1nc2ccc(C(=O)Nc3ccc(Cl)c(Cl)c3)cn2c1N(C)Cc1ccc(OC)cc1	none (no result: HDAC3 inhib, AHR act, CTSL1 counter, M18AAP inhibitor)
CNC(=S)N(Cc1ccco1)Cc1cc2cc3c(cc2[nH]c1=O)OCCO3	none
O=C(NCCc1ccccc1)c1ccc(CS(=O)Cc2ccc(Cl)cc2)o1 (centres undefined)	none
CCOc1ccc2c(c1)c1nc3ccccc3nc1n2C	GAA850 FXN act 7.7 (no result: AHR act, CTSL1 counter) | GAA30 counter 74 | FXN GAA850 conf 21
COc1ccc(/C(C)=N/OCC(=O)N2CC3(C)CC2CC(C)(C)C3)cc1 (centres undefined)	none
COc1ccc(NC(=O)c2ccc(Br)o2)cc1	none
Cc1oc(=O)c(NC(=O)c2ccccc2)cc1C(=O)c1ccccc1	CTSL1 counter 34.9, GAA850 FXN act 8.2 | GAA30 counter 99.6 | FXN GAA850 conf 28.8
O=c1[nH]c2ccccc2c2cn(-c3ccccc3)nc12	AHR act 64, GAA850 FXN act 8.8 | GAA30 counter 112 | FXN GAA850 conf 46
CC(Cc1ccccc1)Nc1ncnc2c1ncn2C1OC(CO)C(O)C1O (centres undefined)	GAA850 FXN act 8.7 (no result: M18AAP inhibitor) | GAA30 counter 55 | FXN GAA850 conf 25
Nc1ccn([C@@H]2O[C@H](CNCc3ccc(C#CCCO)cc3)[C@@H](O)[C@H]2O)c(=O)n1	none (no result: HDAC3 inhib, AHR act, CTSL1 counter, M18AAP inhibitor)
CCCOc1ccc(-c2c(=O)n(O)c3ccccc3[n+]2[O-])cc1	GAA850 FXN act 11 | GAA30 counter 95 | FXN GAA850 conf 31
CCCCC(CC)c1nnc(NC(=O)c2cccs2)s1 (centres undefined)	none (no result: HDAC3 inhib, AHR act, CTSL1 counter)
C[C@@H](NC(=O)c1coc(=O)c(Br)c1)c1ccccc1	GAA850 FXN act 8.8 | GAA30 counter inactive | FXN GAA850 conf inactive
CC(C)=CCC/C(C)=C/C=N/NC(=O)c1ccccc1[N+](=O)[O-]	GAA850 FXN act 8.6 | GAA30 counter inactive | FXN GAA850 conf inactive
O=C(Nc1ccc(F)cc1)c1cncs1	none
O=C(CN1c2ccccc2Sc2ccccc21)NNC(=O)Nc1cccc(Cl)c1	none
